Screening results deposited in PubChem by Johns Hopkins Ion Channel Center.
Only some compounds are listed: those with a hit (about 2.3% of all), similar ones and a draw of the others.
TRPC4 PAM: allosteric potentiators of mouse TRPC4 channel. Q9QUQ5. HEK293 TRPC4beta/mu-opioid, DAMGO EC20, Fluo-4 Ca2+ flux; active compounds read high. B-score at 10 µM. hit rate 0.42% among 310,000;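 active = B-score of calcium response area above 5 SD of library B-scores, with initial fluorescence ratio within 5 SD of library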;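 note: B-score of integrated fluorescence ratio over time as area under calcium response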
TRPC4 agonist: activators of mouse TRPC4 channel | Q9QUQ5 | HEK293 TRPC4beta/mu-opioid, Fluo4 calcium fluorescence; active compounds read high | B-score at 10 µM | hit rate 0.49% among 310,000;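 active = B-score above 5 SD of library B-scores, and initial fluorescence ratio not above library mean plus 5 SD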;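 note: positive B-score marks a calcium rise read as TRPC4 activation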
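system = HEK293 cells stably co-expressing mouse TRPC4beta and mu-opioid receptor | schedule = Fluo4 dye loading 45 min at room temperature, 110 s recording | measure = B-scored integrated calcium fluorescence ratio | signal = Fluo4 calcium-sensitive dye fluorescence, kinetic, 1 Hz baseline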
TRPC6 inh: mouse TRPC6 channel inhibition; Q61143; HEK293-TRPC6, membrane potential dye, ACh-evoked depolarization; active compounds read low; B-score at 10 µM; hit rate 1.1% among 310,000;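 active = B-score under library mean minus 3 SD, initial fluorescence not abnormally high, positive integrated signal ratio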;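 note: B-score derived from integrated fluorescence ratio over the kinetic read; more negative B-score means stronger inhibition of depolarization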
Target sequence (Q61143 whole entry, looked up): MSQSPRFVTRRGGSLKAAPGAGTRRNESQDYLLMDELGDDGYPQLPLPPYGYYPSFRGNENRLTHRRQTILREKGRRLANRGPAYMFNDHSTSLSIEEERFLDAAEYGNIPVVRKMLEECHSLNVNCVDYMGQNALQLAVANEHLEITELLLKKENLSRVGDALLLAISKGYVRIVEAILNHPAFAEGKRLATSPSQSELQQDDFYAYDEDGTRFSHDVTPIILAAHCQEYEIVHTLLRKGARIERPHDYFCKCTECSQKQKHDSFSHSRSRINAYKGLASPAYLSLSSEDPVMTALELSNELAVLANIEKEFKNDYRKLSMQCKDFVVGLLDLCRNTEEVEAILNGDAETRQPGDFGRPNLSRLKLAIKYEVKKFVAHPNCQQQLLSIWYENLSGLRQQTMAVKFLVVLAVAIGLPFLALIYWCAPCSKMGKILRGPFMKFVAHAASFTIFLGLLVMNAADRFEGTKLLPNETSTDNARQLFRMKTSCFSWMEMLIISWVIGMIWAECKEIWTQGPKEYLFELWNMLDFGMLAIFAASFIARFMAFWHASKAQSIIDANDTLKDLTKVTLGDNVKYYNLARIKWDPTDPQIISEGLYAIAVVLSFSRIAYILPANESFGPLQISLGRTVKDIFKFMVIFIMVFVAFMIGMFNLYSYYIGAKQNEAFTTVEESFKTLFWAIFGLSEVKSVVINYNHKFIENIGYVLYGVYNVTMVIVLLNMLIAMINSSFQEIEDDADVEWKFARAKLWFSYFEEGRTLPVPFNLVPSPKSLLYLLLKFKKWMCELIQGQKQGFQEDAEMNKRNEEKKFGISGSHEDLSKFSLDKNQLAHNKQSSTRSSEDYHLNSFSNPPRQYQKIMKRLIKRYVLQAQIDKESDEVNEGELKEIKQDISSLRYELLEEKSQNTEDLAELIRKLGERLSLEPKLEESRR
TRPC4 block: blocks the mouse TRPC4 cation channel. HEK293 TRPC4beta/mu-opioid, DAMGO-evoked Fluo4 calcium flux; active compounds read low. hit rate 0.39% among 300,000. B-score at 10 µM;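 active = B-score over 3 SD under the library average, no early fluorescence shift, positive overall ratio signal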
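Assay system: TRPC4beta/mu-opioid receptor HEK293 cell line; compound dosing: single concentration per test compound; detection: Fluo4 Ca2+ flux fluorescence; evaluation: per-well B score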
TRPC6 activator: activates the mouse TRPC6 cation channel | Q61143 | HEK293-TRPC6 membrane potential dye fluorescence; active compounds read high | AID 2550 | hit rate 0.13% among 310,000 | B-score at 10 µM;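 active = B-score of the integrated fluorescence ratio above library mean plus 3 SD, and starting fluorescence ratio within library mean plus 5 SD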;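 note: higher score means more depolarization so channel activation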
TRPC4 sel inh 2: second selectivity test of TRPC6 inhibitors: effect on mouse TRPC4 | HEK293 TRPC4/MOR, membrane potential dye fluorescence; channel activated by saturating DAMGO dose | shares compounds with TRPC6 inh | inhibition, % at 10 µM | hit rate 42% among 920;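 active = compounds whose fluorescence signal differed from control wells by over 3 SD, either direction, in both duplicate plates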
TRPC4 spec: selectivity of TRPC6 inhibitors: effect on mouse TRPC4; HEK293 TRPC4/mu-opioid, membrane potential fluorescence; AID 2777; hit rate 61% among 920; shares compounds with TRPC6 inh; activity change, negative = inhibition, % at 10 µM;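 active = rise or fall in signal beyond 3 SD of buffer-only wells in both replicate plates, either sign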;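 note: integrated kinetic ratio of fluorescence range over baseline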
HEK293 MPD ctr 2-1: parental HEK293 nonspecific activity of TRPC6 inhibitors, second screen | AID 2779 | hit rate 31% among 920 | shares compounds with TRPC6 inh | signal change vs control, % at 10 µM | parental HEK293 membrane potential dye fluorescence; maximal acetylcholine challenge after compound addition;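 active = membrane potential signal moving either way by over 3 SD of the maximum-effect control, in both duplicate plates, meaning non-specific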
HEK293 MPD ctr-1: counter-screen for TRPC6 inhibitors: effect in parental HEK293 cells. shares compounds with TRPC6 inh. hit rate 60% among 920. parental HEK293 membrane potential dye fluorescence. AID 2780. membrane potential signal change, % at 10 µM;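 active = membrane potential signal shifting up or down by more than 3 SD of buffer-only wells, on both duplicate plates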
HEK293 MPD ctr-2: parental HEK293 nonspecific activity of TRPC6 modulators; shares compounds with TRPC6 inh; membrane potential dye fluorescence; membrane potential signal change, % at 10 µM; hit rate 51% among 2,400; AID 488924;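 active = membrane potential signal moves up or down beyond 5 SD from buffer-only wells, on both duplicate plates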
HEK293 MPD ctr 2-2: parental HEK293 nonspecific activity of TRPC6 modulators, second screen; shares compounds with TRPC6 inh; membrane potential dye fluorescence; after compound, maximal acetylcholine stimulation; inhibition, % at 10 µM; hit rate 14% among 2,400; AID 488926;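 active = membrane potential signal drops by more than 5 SD from the mean control signal, in both duplicate plates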;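 note: plate controls were acetylcholine ECmax control wells for no effect and buffer only wells for full effect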
TRPC4 ctr mod: mouse TRPC4 off-target activity of TRPC6 modulators; shares compounds with TRPC6 inh; HEK293 TRPC4/mu-opioid, membrane potential fluorescence; percent change from control (negative = decrease, positive = increase), % at 10 µM; hit rate 69% among 2,400;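 active = membrane potential signal moved up or down beyond 5 SD of buffer control wells, in both duplicate plates, actives on both sides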;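 note: plate controls were assay buffer wells for no effect and DAMGO maximal-effect wells for full effect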
TRPC4/MOR inh 2: mouse TRPC4 off-target activity of TRPC6 modulators, second screen. shares compounds with TRPC6 inh. HEK293 TRPC4/mu-opioid, membrane potential dye fluorescence; stimulated with maximal-effect DAMGO. inhibition, % at 10 µM. hit rate 55% among 2,400;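 active = drop in membrane potential signal beyond 5 SD of the control wells in both duplicate plates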;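 note: TRPC4 counter screen for TRPC6 hits run under conditions tuned for TRPC6 not TRPC4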
TRPC6 block conf: mouse TRPC6 inhibitor confirmation | shares compounds with TRPC6 inh | HEK293-TRPC6, membrane potential dye, ACh-evoked depolarization | inhibition, % at 10 µM | hit rate 43% among 3,300 | AID 488960;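 active = fluorescence ratio falls more than 5 SD below the full-stimulation control mean, in both duplicate runs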;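 note: integrated fluorescence ratio of peak minus minimum over baseline after agonist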
TRPC6 act conf: confirmation of mouse TRPC6 activators; shares compounds with TRPC6 inh; HEK293-TRPC6 membrane potential dye fluorescence, FDSS; activation, % at 10 µM; hit rate 11% among 2,800;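 active = ratio signal rise beyond 5 SD above unstimulated control wells' mean, seen in both duplicate runs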;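 note: plate controls were buffer EC0 wells for no effect and acetylcholine ECmax response for full effect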
Numbers without * were called inactive; i = inactive; . = not tested or not shown.

SMILES	TRPC4 PAM	TRPC4 agonist	TRPC6 inh	TRPC4 block	TRPC6 activator	HEK293 MPD ctr-2	HEK293 MPD ctr 2-2	TRPC4 ctr mod	TRPC4/MOR inh 2	TRPC6 block conf	others
Cc1cc(C)n(C(=O)/C(C#N)=N\Nc2ccccc2[N+](=O)[O-])n1	i	i	i	i	i	.	.	.	.	.
COCCCn1c(=NC(C)=O)c(C#N)cc2c(=O)n3cccc(C)c3nc21	i	i	-6*	i	i	-140%*	i	-42%*	28%*	i	TRPC6 act conf=i
CCn1cc(C(=O)OCC(=O)N(C)C2CCS(=O)(=O)C2)c(=O)c2ccc(C)nc21 (centres undefined)	i	i	-5.4*	i	i	-269%*	i	-54%*	i	60%*	TRPC6 act conf=i
CC12CCC(=O)N1C(C(=O)Nc1cccc(F)c1)CS2 (centres undefined)	i	i	i	i	i	.	.	.	.	.
COc1ccc(NC(=O)C2CCCN(S(=O)(=O)c3ccc4c(c3)CC(C)N4C(C)=O)C2)cc1 (centres undefined)	i	i	i	i	i	.	.	.	.	.
CN(CC(=O)Nc1ccc(Cl)cc1)C(=O)CCc1nc2sc3c(c2c(=O)[nH]1)CCCC3	i	i	i	i	i	.	.	.	.	.
CN(C)c1nc(N)c(C(=O)N=C(N)N)nc1Cl	i	i	-7.3*	i	i	.	.	.	.	i	TRPC4 sel inh 2=i;TRPC4 spec=-24%*;HEK293 MPD ctr 2-1=i;HEK293 MPD ctr-1=-364%*;TRPC6 act conf=i
COc1ccc(OCC(O)COc2ccc(OC)cc2)cc1	i	i	-6.4*	i	i	i	i	i	i	66%*
CCc1ccc(O)c(CNCCNCc2cc(CC)ccc2O)c1	i	i	i	i	i	.	.	.	.	.
CN1CCN(c2ccccc2NC(=O)c2ccc(N3CCCC3)c([N+](=O)[O-])c2)CC1	i	i	-11*	i	i	-108%*	i	-30%*	82%*	58%*	TRPC6 act conf=i
CCCn1c(-c2ccc(F)cc2)n[nH]c1=S	i	i	i	i	i	.	.	.	.	.
CS(=O)(=O)N(Cc1cccc(CN(C(C(=O)O)c2ccccc2)S(C)(=O)=O)c1)C(C(=O)O)c1ccccc1 (centres undefined)	i	i	-8.7*	i	i	.	.	.	.	i	TRPC4 sel inh 2=i;TRPC4 spec=i;HEK293 MPD ctr 2-1=i;HEK293 MPD ctr-1=i;TRPC6 act conf=i
CN1CCN(c2ncnc3sc(-c4ccccc4)cc23)CC1	i	i	-6.2*	i	i	i	i	i	38%*	i	TRPC6 act conf=i
CCN1CCN(CCCOc2ccc(Cl)cc2Br)CC1	i	i	i	i	i	.	.	.	.	.
